From ChEMBL document CHEMBL4339209, “Chemical modifications of imidazole-containing alkoxyamines increase C-ON bond homolysis rate: Effects on their cytotoxic properties in glioblastoma cells” (Bioorg Med Chem, 2019)
Each block holds one compound with its values, some of them ahead of it. Activity calls are given as the source filed them. No cut-off for these calls is given here.

Key:
[1] = Half life in H2O/MeOH buffered with HEPES/NaCl at pH 7.4 in presence of alkyl radical scavenger TEMPOR by 31P[1H]-NMR analysis; assay type: physicochemical; conditions: for half-life: H2O/MeOH buffered with HEPES/NaCl; for t1/2: buffer
U-87 MG = test: Cytotoxicity against human U87MG cells assessed as reduction in cell survival measured after 72 hrs by MTT assay; assay type: functional, cell-based, U-87MG ATCC; conditions: for Activity: U-87MG ATCC
Procedure, shortened: (§1)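 MTT viability on 2D cultures, U87-MG in DMEM and U251-MG in EMEM with […], both with 10% FBS and Pen Strep. 5000 cells seeded, then 72 h exposure to 500, 250, 100, 50, 25, 10 and 5 μM (DMSO at most […]). MTT 0.5 mg/mL for 1 h, formazan in DMSO read at 550 nm. Survival as % of control. IC50 determined graphically. At least triplicate.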

[2] = Dissociation constant, pKa of the compound in 1:1 v/v D2O/CD3OD by 1H-NMR spectrometric method; assay type: physicochemical
Procedure, shortened: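 Samples in D2O/CD3OD (1:1 v/v) were adjusted with DCl/NaOD to a series of pH* values, read on a meter calibrated with non-deuterated standards, and 1H-NMR was recorded at 400 MHz. Imidazole proton chemical shifts were plotted against pH* and fitted sigmoidally. The pKa* was converted by pH = 0.929 pH* + 0.42.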

[3] = Half life in H2O/MeOH buffered with Na2CO3/NaHCO3 at pH 10.3 in presence of alkyl radical scavenger TEMPOR by 31P[1H]-NMR analysis; assay type: physicochemical; conditions: buffer, pH 10.3
[4] = Half life in H2O/MeOH buffered with HCl/KCl at pH 2.2 in presence of alkyl radical scavenger TEMPOR by 31P[1H]-NMR analysis; assay type: physicochemical; conditions: buffer
[5] = n-octanol/phosphate buffered saline partition coefficient, log D of the compound at pH 7.4 by shake-flask method; assay type: physicochemical
Procedure, shortened: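 Shake-flask partition between pre-saturated n-octanol and PBS at pH 7.4. The aqueous phase was quantified by RP-HPLC on a 4.6 × 50 mm column, eluting with CH3CN/H2O (each with 0.1% TFA) from 10:90 to 100:0 over 10 min.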

[6] = Stability in H2O/MeOH buffered with HEPES/NaCl at pH 7.4 assessed as temperature; assay type: physicochemical; conditions: buffer
[7] = Drug homolysis in H2O/MeOH buffered with Na2CO3/NaHCO3 at pH 10.3 assessed as activation energy in presence of alkyl radical scavenger TEMPOR by 31P[1H]-NMR analysis
[8] = Drug homolysis in H2O/MeOH buffered with HCl/KCl at pH 2.2 assessed as activation energy in presence of alkyl radical scavenger TEMPOR by 31P[1H]-NMR analysis
[9] = Drug homolysis in H2O/MeOH buffered with Na2CO3/NaHCO3 at pH 10.3 assessed as rate constant by measuring nitroxide level in presence of alkyl radical scavenger TEMPOR by 31P[1H]-NMR analysis
[10] = Drug homolysis in H2O/MeOH buffered with HEPES/NaCl at pH 7.4 assessed as rate constant by measuring nitroxide level in presence of alkyl radical scavenger TEMPOR by 31P[1H]-NMR analysis
[11] = Drug homolysis in H2O/MeOH buffered with HCl/KCl at pH 2.2 assessed as rate constant by measuring nitroxide level in presence of alkyl radical scavenger TEMPOR by 31P[1H]-NMR analysis
[12] = Drug homolysis in H2O/MeOH buffered with HEPES/NaCl at pH 7.4 assessed as activation energy in presence of alkyl radical scavenger TEMPOR by 31P[1H]-NMR analysis
U-251 [13] = test: Cytotoxicity against human U251MG cells assessed as reduction in cell survival measured after 72 hrs by MTT assay; assay type: functional, cell-based; procedure, shortened: as §1
U-251 [14] = test: Cytotoxicity against human U251MG cells assessed as reduction in cell survival at IC50 measured after 72 hrs in presence of alkyl radical scavenger troxerutin by MTT assay; assay type: functional, cell-based
Procedure, shortened: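 U251-MG cells in EMEM (10% FBS, Pen Strep, […]) were exposed for 72 h to alkoxyamine together with an equal concentration of the alkyl radical scavenger troxerutin. Survival was read by MTT (0.5 mg/mL, 1 h, OD 550 nm) as % of control, and compared with alkoxyamine alone. At least triplicate.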

SMILES: CCOP(=O)(OCC)C(N(OC(C)c1cc[n+](C)cc1)C(C)(C)C)C(C)(C)C (stereo not given)
half-life [1]: 0.75 h
IC50 (U-87 MG): 250 µM

SMILES: CCOP(=O)(OCC)C(N(OC(C)c1ccncc1)C(C)(C)C)C(C)(C)C (stereo not given)
pKa ([2]; 1:1 v/v D2O/CD3OD, read-out: pKa): 4.7

pKa [2]: 6.04
t1/2 [3]: 312 h
t1/2 [4]: 5 h
t1/2 [1]: 81 h
logD ([5]; octanol/water): 4.1
SMILES: CCOP(=O)(OCC)C(N(OC(C)c1ncc[nH]1)C(C)(C)C)C(C)(C)C (stereo in doubt; form 1) [listing 1 of 2 here]

T [6]: 100 °C
t1/2 [1]: 5 yr
logD ([5]; octanol/water): -0.1
SMILES: CCOP(=O)(OCC)C(N(OC(C)n1cc[n+](C)c1)C(C)(C)C)C(C)(C)C (stereo in doubt; form 1) [listing 1 of 2 here]
IC50 (U-87 MG): 25 to 380 µM

T [6]: 70 °C
half-life [1]: 25 h
logD ([5]; n-octanol/phosphate buffered saline, read-out: logD): 0.8
SMILES: CCOP(=O)(OCC)C(N(OC(C)c1cn(C)c[n+]1C)C(C)(C)C)C(C)(C)C (stereo in doubt; form 1) [listing 1 of 2 here]
IC50 (U-87 MG): 25 to 380 µM

T [6]: 70 °C
t1/2 [1]: 10 h
logD ([5]; octanol/water): -0.2
SMILES: CCOP(=O)(OCC)C(N(OC(C)c1n(C)cc[n+]1C)C(C)(C)C)C(C)(C)C (stereo in doubt; form 1) [listing 1 of 2 here]
IC50 (U-87 MG): 25 to 380 µM

SMILES: CCOP(=O)(OCC)C(N(OC(C)c1c[nH]cn1)C(C)(C)C)C(C)(C)C (stereo in doubt; form 1)
Ea [7]: 29.4 kcal/mol
Ea [8]: 28.5 kcal/mol
Kdiss [9]: 1.53 ×10⁻⁴ /s
Kdiss [10]: 2.08 ×10⁻⁴ /s
Kdiss [11]: 5.23 ×10⁻⁴ /s
Ea [12]: 29.2 kcal/mol
Activity (U-87 MG): Dose-dependent effect
Activity (U-251 [13]): Dose-dependent effect

SMILES: CCOP(=O)(OCC)C(N(OC(C)c1cn(C)c[n+]1C)C(C)(C)C)C(C)(C)C (stereo in doubt; form 1) [listing 2 of 2 here]
Kdiss [10]: 5.73 ×10⁻⁴ /s
Ea [12]: 27.7 kcal/mol
Activity (U-87 MG): Dose-dependent effect
Activity (U-251 [13]): Dose-dependent effect

SMILES: CCOP(=O)(OCC)C(N(OC(C)c1cn(C)cn1)C(C)(C)C)C(C)(C)C (stereo in doubt; form 1)
Ea [7]: 30.2 kcal/mol
Ea [8]: 28.3 kcal/mol
Kdiss [9]: 4.89 ×10⁻⁵ /s
Kdiss [10]: 8.58 ×10⁻⁵ /s
Kdiss [11]: 7.84 ×10⁻⁴ /s
Ea [12]: 29.8 kcal/mol
Activity (U-87 MG): Dose-dependent effect
Activity (U-251 [13]): Dose-dependent effect

SMILES: CCOP(=O)(OCC)C(N(OC(C)c1n(C)cc[n+]1C)C(C)(C)C)C(C)(C)C (stereo in doubt; form 1) [listing 2 of 2 here]
Kdiss [10]: 1.27 ×10⁻³ /s
Ea [12]: 27.1 kcal/mol
Activity (U-87 MG): Dose-dependent effect
Activity (U-251 [13]): Dose-dependent effect

SMILES: CCOP(=O)(OCC)C(N(OC(C)c1ncc[nH]1)C(C)(C)C)C(C)(C)C (stereo in doubt; form 1) [listing 2 of 2 here]
Ea [7]: 29.2 kcal/mol
Ea [8]: 26.7 kcal/mol
Kdiss [9]: 1.97 ×10⁻⁴ /s
Kdiss [10]: 2 ×10⁻⁴ /s
Kdiss [11]: 7.47 ×10⁻⁴ /s
Ea [12]: 28.4 kcal/mol
Activity (U-87 MG): Dose-dependent effect
Activity (U-251 [13]): Dose-dependent effect

SMILES: CCOP(=O)(OCC)C(N(OC(C)c1nccn1C)C(C)(C)C)C(C)(C)C (stereo in doubt; form 1)
Ea [7]: 28.7 kcal/mol
Ea [8]: 26.2 kcal/mol
Kdiss [9]: 4.31 ×10⁻⁴ /s
Kdiss [10]: 4.76 ×10⁻⁴ /s
Kdiss [11]: 1.51 ×10⁻³ /s
Ea [12]: 27.8 kcal/mol
Activity (U-87 MG): Dose-dependent effect
Activity (U-251 [13]): Dose-dependent effect

SMILES: CCOP(=O)(OCC)C(N(OC(C)n1cc[n+](C)c1)C(C)(C)C)C(C)(C)C (stereo in doubt; form 1) [listing 2 of 2 here]
Kdiss [10]: 2.84 ×10⁻⁵ /s
Ea [12]: 32.3 kcal/mol
Activity (U-87 MG): Dose-dependent effect
Activity (U-251 [13]): Dose-dependent effect
Activity (U-251 [14]): Active

pKa [2]: 6.56
t1/2 [3]: 1680 h
t1/2 [4]: 170 h
t1/2 [1]: 528 h
logD ([5]; octanol/water): 3.8
SMILES: CCOP(=O)(OCC)C(N(OC(C)c1cn(C)cn1)C(C)(C)C)C(C)(C)C (stereo in doubt; form 2)
